# Pemphigus Ab inh: inhibitors of pemphigus antibody binding to human desmoglein-3; DSG3-coupled beads, scFv-anti-DSG3-GFP binding, flow cytometry; hits give low values; 310,000 tested, 0.48% active; P32926; binding (percent of control), % at 10 µM;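 active = binding more than 3 SD below its plate's average and above zero; inconclusive = below that plate limit but binding exactly zero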;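 note: hits lower antibody fragment binding to DSG3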
# Target sequence (P32926 whole entry, looked up, the tested form may be a part): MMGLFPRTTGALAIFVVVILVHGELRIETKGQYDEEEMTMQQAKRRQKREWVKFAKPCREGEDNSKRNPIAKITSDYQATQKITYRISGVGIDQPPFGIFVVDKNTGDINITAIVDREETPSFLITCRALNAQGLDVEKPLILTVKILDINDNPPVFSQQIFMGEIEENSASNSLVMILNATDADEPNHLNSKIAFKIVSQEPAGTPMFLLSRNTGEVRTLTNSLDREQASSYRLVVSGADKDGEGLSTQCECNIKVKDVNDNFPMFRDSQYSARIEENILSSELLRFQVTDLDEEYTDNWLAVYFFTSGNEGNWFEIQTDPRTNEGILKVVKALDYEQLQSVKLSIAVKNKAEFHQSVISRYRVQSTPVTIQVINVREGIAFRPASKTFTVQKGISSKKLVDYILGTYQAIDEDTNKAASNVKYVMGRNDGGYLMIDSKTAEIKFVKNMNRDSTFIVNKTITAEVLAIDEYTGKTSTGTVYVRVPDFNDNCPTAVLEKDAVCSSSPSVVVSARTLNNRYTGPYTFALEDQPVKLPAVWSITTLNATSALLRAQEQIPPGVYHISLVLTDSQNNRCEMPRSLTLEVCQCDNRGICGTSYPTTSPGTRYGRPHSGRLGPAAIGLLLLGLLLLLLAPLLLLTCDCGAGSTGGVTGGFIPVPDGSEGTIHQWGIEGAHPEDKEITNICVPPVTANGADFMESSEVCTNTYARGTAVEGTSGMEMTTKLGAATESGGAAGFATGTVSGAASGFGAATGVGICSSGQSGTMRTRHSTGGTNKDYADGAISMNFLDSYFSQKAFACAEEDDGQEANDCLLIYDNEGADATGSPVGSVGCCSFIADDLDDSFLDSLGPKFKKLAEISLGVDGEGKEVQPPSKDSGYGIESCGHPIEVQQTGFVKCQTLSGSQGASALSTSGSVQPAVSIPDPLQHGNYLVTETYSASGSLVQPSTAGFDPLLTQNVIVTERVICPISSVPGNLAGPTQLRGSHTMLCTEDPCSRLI
# Myeloid diff 2: promotes myeloid progenitor differentiation; ER-HoxA9 myeloid progenitors, lysozyme-GFP differentiation, flow cytometry; calls only at 10 µM; 360,000 tested, 1% active; AID 624256;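 active = normalized GFP-positive differentiation at or above the plate's own cutoff, the solvent-only control mean plus 3 SD; inconclusive = no clear call, values can overlap the other calls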;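 note: cells exposed to compound for four days before flow analysis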
# Vif inh: blocks HIV Vif function | HEK293T cells, Vif self-association by quenched fluorescence, imaging, 24 h | 340,000 tested, 0.35% active | inhibition, % at 7.49 µM; in the data active = inhibition above about 50%, passing the limit was not always enough; inconclusive = no clear call, values can overlap the other calls; inactive = below about 31%
# T cell modulator: modulates CD8 T cell binding to vesicles. 2C CD8+ T cell-vesicle binding, flow cytometry; hits give low values. response (vesicle binding), % at 7 µM. 330,000 tested, 0.068% active. AID 2052;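 active = response, share of CD8 T cells binding vesicles, and their 90th percentile fluorescence all below set limits, cut at about 80% in these data, passing the limit was not always enough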;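 note: values below 100% mean blocked vesicle binding to the CD8+ T cells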
#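 Incubation: binding step 1.5 h, 37 °C, antibody labelling 20 min, ice; system: murine 2C transgenic CD8+ T lymphocytes; technique: cytometric PE anti-B7-1 and Alexa647 anti-CD8 signals after 1% paraformaldehyde fixation; also added: QL9-charged Drosophila Ld/ICAM-1/B7-1 vesicles; control set: naked versus QL9-loaded vesicles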
# Myeloid diff: promotes myeloid progenitor differentiation; calls only; 2,300 tested, 2% active; shares compounds with Myeloid diff 2; ER-HoxA9 myeloid progenitors, GFP/Mac1 double-positive flow;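 active = share of green or green-and-red cells above 9 and 9% in run 1 or 4 and 3% in run 2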
# GFP autofluor: counter-screen for myeloid differentiation promoters: compound fluorescence | AID 651707 | ER-HoxA9 myeloid progenitors, no estrogen, GFP autofluorescence flow cytometry; vehicle wells 0%, positive control 100% | fluorescence response, % (no concentration beside the values) | 2,300 tested, 7.4% active | shares compounds with Myeloid diff 2;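 active = over 5% cells positive for green fluorescent reporter, or over 2% positive for both it and APC stain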;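 note: range taken on the double positive population between DMSO and positive control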
# * hit, by the source's call; i = inactive; ? = inconclusive; . = no result shown; + = active, no number. Compounds with a hit are over-represented: about 1.7% of the library has one in this group of screens.
SMILES,Pemphigus Ab inh,Myeloid diff 2,Vif inh,T cell modulator,Myeloid diff,GFP autofluor
CCC/C=C/c1ccc(CN2C(C(C)C)C(=O)N(Cc3cn(CCC4OCCO4)nn3)CCS2(=O)=O)cc1 (configuration not stated),.,i,-2,.,i,0
O=C(O)CCC1c2cc3c4cc2OC2Oc5cc6c(cc51)C(CCC(=O)O)c1cc5c7cc1OC(O6)c1cc6cc(c1)Oc1cc(cc(C(=O)O)c1)Oc1cc8cc(c1)C(Oc1cc(c(cc1C5CCC(=O)O)C3CCC(=O)O)OC(O4)c1cc(cc(c1)Oc1cc(cc(C(=O)O)c1)O8)Oc1cc(cc(C(=O)O)c1)Oc1cc(cc2c1)Oc1cc(cc(C(=O)O)c1)O6)O7 (configuration not stated),.,.,.,711,.,.
COc1ccc(C(C)(NC(C)=O)c2nc(-c3ccncc3)cs2)cc1 (configuration not stated),.,i,4,.,.,.
COC(=O)NNC(=O)COc1ccc2ccccc2c1Br,98,i,13,392,i,1
CC(C)C1C(=O)N(Cc2cn(CCC3OCCCO3)nn2)CCS(=O)(=O)N1Cc1ccc(-c2cccc(CO)c2)cc1 (configuration not stated),.,i,1,.,i,1
COc1ccccc1NC(=O)Nc1sccc1-c1nc2ccccc2s1,104,+,-1,781,i,0
C(=C\c1ccccn1)/c1ccccn1,94,i,-1,157,i,0
COC(=O)C(C(=O)OC)C1C=CCN(C(C)=O)C1 (configuration not stated),107,i,2,.,.,.
Cc1ccc(S(=O)(=O)N2C[C@@H]3CCCC[C@@H]3[C@@H](C)[C@H]2c2cn(Cc3ccccc3)c3ccccc23)cc1,104,?,-16,.,.,.
O=C(NCc1nnnn1-c1ccc(F)cc1)c1ccc2c(c1)OCO2,105,i,-1,.,.,.
COc1cc(C)c(CN2CCCCC2CO)cc1C (configuration not stated),103,+,-5,306,i,0
N/C(=N\c1nc2c(c(=O)[nH]1)CCCC2)Nc1ccccc1,98,i,.,351,.,.
CN=C(NC)SC1CC(=O)N(c2ccccc2)C1=O (configuration not stated),106,i,4,112,i,0
O=C(c1ccccc1)N(Cc1ccc(F)cc1)Cc1nc2ccccc2c(=O)[nH]1,85,i,-3,357,.,.
CCOC(=O)c1cc(-c2cccs2)nc2onc(C)c12,91,i,-2,245,.,.
Cc1sc2ncn(CC(=O)NCc3ccccn3)c(=O)c2c1S(=O)(=O)N1CCOCC1,.,i,-4,273,i,0
CCCCNC(=O)c1cc2c(-c3ccc(Cl)cc3)nn(C)c2s1,101,i,-6,470,.,.
NC(=O)c1ccsc1NC(=O)CCS(=O)(=O)c1ccc(Cl)cc1,111,i,-6,.,.,.
CC1(C(=O)NS(=O)(=O)c2ccc(Cl)cc2)CCN1C(=O)Cc1cccs1 (configuration not stated),.,i,.,.,.,.
CCOC(=O)CC(=O)CSc1nc(C)cc(-c2cccnc2)c1C#N,104,i,30,342,i,0
Cc1c(C=Nc2ccc(S(=O)(=O)CCO)cc2)c(O)[nH]c(=O)c1C#N,107,i,-4,198,.,.
CCOC(=O)C1(C)CCCN(C(=O)COc2ccccc2)C1 (configuration not stated),.,i,8,.,.,.
COC(=O)c1cc([N+](=O)[O-])c(C)c(C)n1,104,i,-2,.,.,.
Oc1ccccc1N=Cc1ccc[nH]1,111,+,3,383,i,0
COCC(=O)N(C)C[C@@H]1Oc2ncc(Br)cc2C(=O)N([C@@H](C)CO)C[C@H]1C,.,i,-3,.,.,.
SMILES,Pemphigus Ab inh,Myeloid diff 2,Vif inh,T cell modulator,Myeloid diff,GFP autofluor
Cc1cc(N2CCN(C(c3ccnc4ccccc34)c3nnnn3-c3c(C)cccc3C)CC2)c2ccccc2n1 (configuration not stated),.,i,.,.,i,0
Cc1cccc(N2CCN(C(=O)c3ccc4c(c3)OCCO4)CC2)c1C,100,+,5,546,+,0
CCc1ccc(CNC(=O)CCc2nnc(Cc3cccc(C(F)(F)F)c3)o2)nc1,108,+,-2,456,i,0
O=C1CCCN1CCCNS(=O)(=O)c1ccc(Cl)c(C(=O)N2CCOCC2)c1,.,i,1,239,i,0
CCn1c(C)cs/c1=N\S(=O)(=O)c1ccccc1,104,i,-7,213,.,.
CCCCCCOC(=O)C(C#N)c1nc2ccccc2nc1N1CCN(CC)CC1 (configuration not stated),108,+,12,126,i,0
Cc1ccc(CONC(=O)c2ccc([N+](=O)[O-])cc2)cc1,102,i,13,i,.,.
COc1ccc(-c2sc(Nc3ccccc3)n[n+]2-c2ccc(F)cc2)c(C)c1C,107,i,0,i,i,4.2*
COc1cc(C(=O)NNC(=O)c2ccc(F)cc2)ccc1OCC(=O)N1CCOCC1,103,i,13,402,.,.
CCOC(=O)c1ccc(NC(=O)C(CC)(CC)C(=O)OCC)cc1,96,i,-3,313,i,0
Cn1cc(-c2cccc(C(F)(F)F)c2)cc(C#N)c1=O,96,+,3,218,i,0
O=C(N/N=C/c1cccc(O)c1)c1ccc(COc2cccc3cccnc23)cc1,95,+,1,513,i,0
N#Cc1cc(C#N)c(N2CCN(c3ccccn3)CC2)nc1N,111,+,-3,342,i,0
Cc1cc2ncc(Cl)nc2cc1C,.,i,3,227,.,.
COc1ccccc1N1CCN(Cc2cc(=O)oc3cc(C)cc(C)c23)CC1,.,i,-5,.,.,.
Cc1ccc(S(=O)(=O)N2CCN(C(=O)CN3CCN(c4ccc(O)cc4)CC3)CC2)cc1,101,+,1,.,i,0
CC(O)(c1cccnc1)c1nc(-c2ccc3ccccc3c2)cs1 (configuration not stated),.,i,-17,.,.,.
O=C(NCCN1CCC(n2c(=O)[nH]c3ccccc32)CC1)c1ccc(OC(F)(F)F)cc1,.,i,.,.,.,.
COc1ccc(C(C)=NNS(=O)(=O)c2ccc(C)cc2)cc1OC,106,i,12,.,.,.
CCOc1ccc2nc(N3CCC(C(=O)N4CCN(C5CCCCC5)CC4)CC3)sc2c1,104,i,0,225,i,0
CCOC(=O)c1cc(C(=O)OCC)c2cccc(C)n2c1=O,97,+,3,191,i,0
COc1ccccc1-c1cnc(C(O)c2ccc(C)cc2C)[nH]1 (configuration not stated),.,i,-3,.,.,.
COC(=O)CN1C(=S)N(c2ccc(OC)cc2)C(=O)/C1=C/c1cccs1,78,i,21,381,.,.
COc1ccc(OC)c(-c2csc(NC(=O)Cc3cccs3)n2)c1,101,+,-13,153,i,0

# Assay outcomes from PubChem BioAssay.
